This note sets out measurements from ChEMBL document CHEMBL1629529, “Design, synthesis, and evaluation of diarylpyridines and diarylanilines as potent non-nucleoside HIV-1 reverse transcriptase inhibitors” (J Med Chem, 2010).

For series [1], the system named is Human immunodeficiency virus 1. Briefly: Antiviral activity against HIV1. Type of series: functional, organism-based.
Series [2] in a line: Selectivity index, ratio of CC50 for human TZM-bl cells to EC50 for HIV1 NL4-3. Type of series: toxicity, cell-based.
The subject of series [3] is Human immunodeficiency virus 1. The series is described as follows: Antiviral activity against HIV1 NL4-3 infected in human TZM-bl cells after 2 days by luciferase reporter gene assay. (In general: Reporter assays use an easily measured gene product as a stand-in for the process of interest.)
Series [4] has as its system Human immunodeficiency virus 1. The series is described as follows: Resistance index, ratio of EC50 for multidrug resistant HIV1 RTMDR to EC50 for wild type HIV1 NL4-3. Type of series: functional.
Series [5] has as its system Human immunodeficiency virus 1. The series is described as follows: Antiviral activity against multidrug resistant HIV1 A17 containing reverse transcripatseK103N and Y181C mutation infected in human MT2 cells assessed as reduction in p24 antigen level after 4 days by ELISA. Type of series: functional, organism-based. The conditions noted are these: Human immunodeficiency virus 1, A17, MT2, 96 h. The essentials:
(§1)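 MT-2 cells (10^4/well) were infected with 100 TCID50 virus in RPMI 1640 with 10% FBS, with or without graded compound concentrations, overnight. Supernatant was then replaced with compound-free medium. On day 4 post-infection, supernatant was mixed 1:1 with 5% Triton X-100 and p24 antigen was quantified by ELISA. Percent inhibition was converted to EC50 with CalcuSyn. Tested at least in triplicate.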
Background: In an ELISA, binding on a coated surface is turned into a signal by an enzyme label.

In series [6] the test system is MT2. The series is described as follows: (§2) Cytotoxicity in human MT2 cells after 4 day by XTT assay. Type of series: cell-based. The conditions noted are these: mt2, 96 h. The method in brief:
(§3)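 MT-2 cells (5 · 10^5/mL) were mixed with an equal volume of graded compound concentrations and incubated 4 days at 37 °C. XTT solution (1 mg/mL) containing 0.02 μM phenazine methosulphate was then added. After 4 h, absorbance at 450 nm was read.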

A short description of series [7]: Cytotoxicity in human TZM-bl cells after 4 day by XTT assay. Type of series: cell-based. As to conditions: 96 h; call rule not given here. In general terms: Tetrazolium assays rely on reduction of a dye to a coloured formazan, in cell work by metabolically active cells.
In series [8] the test system is Human immunodeficiency virus 1. The series is described as follows: Antiviral activity against HIV1 3B infected in human MT2 cells assessed as reduction in p24 antigen level after 4 days by ELISA. The conditions noted are these: Human immunodeficiency virus 1, 3B, MT2, 96 h; read-out: EC50. Type of series: functional, organism-based. The essentials: as §1
The nature of series [9]: Selectivity index, ratio of CC50 for human MT2 cells to EC50 for HIV1 3B. Type of series: toxicity, cell-based. The conditions noted are these: mt2. The method in brief: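 SI = CC50/EC50 (p24 ELISA). XTT (1 mg/mL) containing 0.02 μM PMS was added for 4 h, then absorbance was read at 450 nm. CC50 was calculated with CalcuSyn.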
In series [10] the test system is Human immunodeficiency virus 1. The series is described as follows: Resistance index, ratio of EC50 for multidrug resistant HIV1 A17 to EC50 for wild type HIV1 3B. Type of series: functional.
The subject of series [11] is Human immunodeficiency virus 1. The series is described as follows: Antiviral activity against multidrug resistant HIV1 RTMDR containing reverse transcriptase L74V, M41L, V106A and T215Y mutant infected in human TZM-bl cells after 2 days by luciferase reporter gene assay. The conditions noted are these: Human immunodeficiency virus 1, RTMDR, 48 h.
Series [12] is described as follows: as §2. The conditions noted are these: MT2 cells. Type of series: cell-based. The method in brief: as §3
Where [13] appears, read: Human immunodeficiency virus 1, NL4-3, TZM-bl, 48 h, read-out: EC50.

Regarding `Cc1cc(C#N)cc(C)c1Oc1cc(Nc2ccc(C#N)cc2)c(N)cc1[N+](=O)[O-]`, the concentration for a half-maximal effect (EC50) in series [1] was determined as 3 nM.

`Cc1cc(/C=C/C#N)cc(C)c1Oc1ccc(N)c(Nc2ccc(C#N)cc2)c1`: the results for the “Ratio CC50/EC50” value in [2] (tzm-bl) and in series [9] were 45455 and > 631, respectively. Also, the concentration for a half-maximal effect (EC50) in series [3] (setting [13]) was 0.55 nM; in series [5] it was 600 nM; in series [8], < 14 nM; in [11], 1.79 nM. The “Ratio EC50” value is listed as 3.25 in [4] and 43 in series [10]. Further, the CC50 worked out at 8830 nM in [6] and 25000 nM in [7].

For the compound `Cc1cc(/C=C/C#N)cc(C)c1Oc1ccc([N+](=O)[O-])c(Nc2ccc(C#N)cc2)c1`, the selectivity ratio in series [2] (TZM-bl cells, read-out: Ratio CC50/EC50) came to 4690. Moreover, the concentration giving a half-maximal response (EC50) in [3] (setting [13]) was 10.4 nM; in series [5] it was > 10000 nM; in series [8], 37 nM; in series [11] it was 17 nM. The entries for the “Ratio EC50” value in series [4] and in series [10] were 1.63 and >270, respectively. For the same compound, the figures for the CC50 in [6] and in [7] were > 100000 nM and > 48800 nM, respectively. In addition, the “Ratio CC50/EC50” value in [9] is given as > 2702.

With `C=CCc1cc(C)c(Oc2ccc([N+](=O)[O-])c(Nc3ccc(C#N)cc3)n2)c(C)c1`, the EC50 result in [3] (tzm-bl) was “Not Active”; in series [8] it was 1340 nM. In series [12], this compound displayed a CC50 at 96 h of 39700 nM. Moreover, the “Ratio CC50/EC50” value in series [9] was 27.37.

Usually EC50 stands for the concentration at which the effect is half-maximal. What is called CC50 is the concentration that lowers cell viability or growth by half. A lower CC50 goes with greater toxicity to the cells.
